Assay results published in paper PMC5060010 (ACS chemical biology, 2013).

What was measured:
mu-delta heteromer = mu-delta heteromer (Homo sapiens, UniProt P35372+P41143); test: immunocytochemical trafficking; type: cell-based; settings: ligand 1 μM, 30 minutes at 37°C, HEK-293 cells with FL-mu and HA-delta
[1] = target: mu/delta opioid receptors (Homo sapiens, UniProt P35372+P41143); type: cell-based; settings: mu/delta HEK-293 cells
Method in brief: (§1)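 Calcium release measured in HEK-293 cells stably expressing mu, or both mu and delta, opioid receptors. The dual-transfected cells came from an outside lab, and cDNA for the chimeric Gα subunit Δ6-Gαqi4-myr was used. Signal was read as fluorescence in relative fluorescence units, giving EC50 and ΔRFU. Where a mu agonist and a delta antagonist were combined, they were co-administered at equimolar levels rather than given as a pretreatment.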

mu opioid receptors = mu opioid receptors (Homo sapiens, UniProt P35372); type: cell-based; settings: mu HEK-293 cells
Method in brief: as §1

[2] = cited from earlier work
[3] = cited from earlier work; remark: listed apart in the source

mu/delta opioid receptors, sequence (P35372 whole entry): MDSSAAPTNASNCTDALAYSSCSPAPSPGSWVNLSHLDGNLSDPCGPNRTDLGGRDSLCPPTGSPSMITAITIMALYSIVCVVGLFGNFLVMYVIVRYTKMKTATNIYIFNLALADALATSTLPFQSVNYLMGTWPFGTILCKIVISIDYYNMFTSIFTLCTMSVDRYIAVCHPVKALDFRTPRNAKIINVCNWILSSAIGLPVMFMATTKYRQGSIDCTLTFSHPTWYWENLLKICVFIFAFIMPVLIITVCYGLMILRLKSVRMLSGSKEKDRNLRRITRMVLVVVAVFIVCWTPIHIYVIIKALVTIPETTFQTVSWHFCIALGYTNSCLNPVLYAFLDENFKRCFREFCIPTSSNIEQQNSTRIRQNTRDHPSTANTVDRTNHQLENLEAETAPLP
mu/delta opioid receptors, sequence (P41143 whole entry): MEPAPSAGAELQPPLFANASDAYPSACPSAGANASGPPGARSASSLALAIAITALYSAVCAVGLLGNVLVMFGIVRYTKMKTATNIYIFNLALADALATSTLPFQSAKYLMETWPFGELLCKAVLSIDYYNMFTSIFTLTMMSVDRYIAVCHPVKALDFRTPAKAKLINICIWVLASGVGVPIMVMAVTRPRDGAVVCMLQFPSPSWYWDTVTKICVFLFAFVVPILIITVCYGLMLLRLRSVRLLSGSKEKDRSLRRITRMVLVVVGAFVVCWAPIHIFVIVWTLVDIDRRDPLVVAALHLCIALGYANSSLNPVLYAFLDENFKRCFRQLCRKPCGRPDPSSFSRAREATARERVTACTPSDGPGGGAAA
mu opioid receptors, sequence (P35372 whole entry): as the sequence (P35372 whole entry) above
mu-delta heteromer, sequence (P35372 whole entry): as above
mu-delta heteromer, sequence (P41143 whole entry): as the sequence (P41143 whole entry) above

CN1CC[C@]23c4c5ccc(O)c4O[C@H]2[C@H](NC(=O)COCC(=O)NCCCCCCCNC(=O)COCC(=O)Nc2cccc4c6c([nH]c24)[C@@H]2Oc4c(O)ccc7c4[C@@]24CCN(CC2CC2)[C@@H](C7)[C@]4(O)C6)CC[C@@]3(O)[C@H]1C5 [MDAN-21]
internalization of mu and delta cell-surface opioid receptors (mu-delta heteromer): did not produce significant internalization | calcium release ΔRFU [1]: 468 RFU | EC50 ([1]; read-out: calcium release EC50): 412 nM | calcium release ΔRFU (mu opioid receptors): 420 RFU | EC50 (mu opioid receptors; read-out: calcium release EC50): 851 nM | antinociception [2]: potent antinociception | physical dependence [2]: without tolerance, physical dependence, or place preference | tolerance ([2]; mice): does not produce tolerance | place preference [3]: without tolerance, physical dependence, or place preference
